Data set [1] concerns Ishikawa. Description: Antiproliferative activity against human Ishikawa cells assessed as reduction in cell growth incubated for 48 hrs by CCK8 assay. In kind it is functional, cell-based. An outline of the steps:
(§1)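 CCK-8 viability assay. Cells seeded at 4000/well in 10% FBS medium for 24 h, then given compound diluted from DMSO stocks into 2% FBS medium at 100, 50, 25, 12.5, 6.25 and 3.125 µM (0.1% DMSO final). After 48 h, CCK-8 was added (0.5 mg/mL) for 2 h at 37 °C and OD450 read. Triplicates; IC50 fitted from mean viability.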

Data set [2] deals with T1, Estrogen receptor (Homo sapiens) (UniProt P03372).
T1 sequence (whole entry): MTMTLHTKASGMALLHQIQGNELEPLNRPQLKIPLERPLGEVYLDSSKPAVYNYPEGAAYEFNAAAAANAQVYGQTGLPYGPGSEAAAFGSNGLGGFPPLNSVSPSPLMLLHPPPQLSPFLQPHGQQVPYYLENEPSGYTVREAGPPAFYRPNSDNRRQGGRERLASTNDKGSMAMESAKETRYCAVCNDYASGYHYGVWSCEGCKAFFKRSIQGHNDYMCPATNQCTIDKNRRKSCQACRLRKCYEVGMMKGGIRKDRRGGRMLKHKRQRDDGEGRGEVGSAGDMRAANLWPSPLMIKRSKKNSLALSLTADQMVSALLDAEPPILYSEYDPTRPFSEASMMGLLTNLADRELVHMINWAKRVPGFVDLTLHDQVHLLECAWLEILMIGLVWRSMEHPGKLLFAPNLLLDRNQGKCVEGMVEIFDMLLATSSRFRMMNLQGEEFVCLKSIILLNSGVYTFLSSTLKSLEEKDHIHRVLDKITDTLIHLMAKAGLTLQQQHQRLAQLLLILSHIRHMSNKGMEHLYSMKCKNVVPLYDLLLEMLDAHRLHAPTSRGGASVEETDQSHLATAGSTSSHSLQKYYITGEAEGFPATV
In words: Covalent antagonist activity at ERalpha receptor in human ishikawa cells assessed as suppression of E2-stimulated PGR expression at 0.25 to 10 uM measured after 3 days by RT-PCR analysis. Type of data set: cell-based. The note with it: filed as antagonist, dose 0.25-10 µM, time 3.0 day. The essentials: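 Ishikawa cells stimulated with E2 and exposed 3 days to compound at 0.25, 0.5, 1 and 10 µM. PGR mRNA quantified by SYBR Green real-time PCR, normalised to GAPDH, ΔΔCT method.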

For data set [3], the target named is T1, Estrogen receptor (Homo sapiens). Description: Covalent antagonist activity at ERalpha in human MCF7 cells assessed as decrease in estradiol-induced GREB1 mRNA expression level at 0.25 to 10 uM measured after 24 hrs by RT-PCR analysis. In kind it is cell-based. The settings on record: filed as antagonist, dose 0.25-10 µM. An outline of the steps: (§2)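 MCF-7 cells stimulated with estradiol, then co-incubated 24 h with compound at 0.25, 0.5, 1 and 10 µM. RNA was reverse-transcribed and GREB1 or TFF1 measured by SYBR Green qPCR: 95 °C 10 min, then 40 cycles of 95 °C 5 s, 60 °C 60 s, 95 °C 15 s. Normalised to GAPDH, ΔΔCT method.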

The target is the same in data set [4]. In words: Covalent antagonist activity at ERalpha in human MCF7 cells assessed as decrease in estradiol-induced TFF1 mRNA expression level at 0.25 to 10 uM measured after 24 hrs by RT-PCR analysis. In kind it is cell-based. The settings on record: filed as antagonist, dose 0.25-10 µM. The essentials:
as §2

The next data set has as its system MDA-MB-231. Description: Antiproliferative activity against human MDA-MB-231 cells assessed as reduction in cell growth incubated for 48 hrs by CCK8 assay. In kind it is functional, cell-based. The note with it: MDA-MB-231, 48 h. An outline of the steps:
as §1
A general note: Tetrazolium assays rely on reduction of a dye to a coloured formazan, in cell work by metabolically active cells.

Data set [5] concerns MCF7. Description: Antiproliferative activity against human MCF7 cells assessed as reduction in cell growth incubated for 48 hrs by CCK8 assay. In kind it is functional, cell-based. The note with it: MCF7, 48 h. An outline of the steps: as §1
The subject of data set [6] is MCF7. Description: Downregulation of ERalpha expression in human MCF7 cells at 0.5 uM incubated for 24 hrs by Western blot assay. In kind it is functional, cell-based. The essentials:
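MCF-7 cells were kept in phenol red-free DMEM/F12 with 10% serum for 72 h before plating, then treated at 125, 250 and 500 nM for 24 h. Cells were lysed in RIPA buffer, protein was measured by BCA, and equal amounts were run on 10% SDS-PAGE and transferred to PVDF. ERα band intensity was normalized to GAPDH in each repeat.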
(Immunoblotting shows a protein as a band on a membrane.)

The test system of data set [7] is Ishikawa. Description: Potency index, ratio of raloxifene IC50 to test compound IC50 for human Ishikawa cells assessed as reduction in cell growth incubated for 48 hrs by CCK8 assay. Type of data set: functional.
Data set [8] deals with MCF7. In words: Potency index, ratio of raloxifene IC50 to test compound IC50 for human MCF7 cells assessed as reduction in cell growth incubated for 48 hrs by CCK8 assay. In kind it is functional.
The nature of data set [9]: Half life in rat plasma. In kind it is ADME, cell-free.
Data set [10] can be described thus: Intrinsic clearance in rat. In kind it is ADME.
A short description of data set [11]: Half life in rat liver microsomes. Type of data set: ADME, Microsome.

Calls of active or inactive are those of the source. No cut-off for these calls is given here.

A word on the IC50: it is the concentration that gives 50% inhibition. As for `O=C(CCCNCCOc1ccc(Oc2c(-c3ccc(F)cc3)sc3cc(O)ccc23)cc1)N1CCC1`, the IC50 with Ishikawa [1] is more than 25 µM; in the data set on MDA-MB-231 it was more than 50 µM; in the data set on MCF7 [5], more than 25 µM. Further, the inhibition result in data set [2], in data set [3] and in data set [4] was “Active” each time.
On to `O=C(/C=C/CNCCOc1ccc(Oc2c(-c3ccc(F)cc3)sc3cc(O)ccc23)cc1)N1CCCC1`, for which the 50% inhibitory concentration (IC50) in the data set on Ishikawa [1] is 11.2 µM; in the data set on MDA-MB-231 it was more than 50 µM; in the data set with MCF7 [5], 7.61 µM.
Regarding `O=C(/C=C/CNCCOc1ccc(Oc2c(-c3ccc(F)cc3)sc3cc(O)ccc23)cc1)N1CCCCC1`, the IC50 in the data set with Ishikawa [1] is 8.43 µM; in the data set with MDA-MB-231, more than 50 µM; in the data set on MCF7 [5] it was 16.4 µM.
With `C=C(C)C(=O)N1CC(Oc2ccc(Oc3c(-c4ccc(F)cc4)sc4cc(O)ccc34)cc2)C1`, the IC50 was 14.2 µM in the data set on Ishikawa [1], more than 50 µM with MDA-MB-231 and more than 25 µM in the data set with MCF7 [5].
Regarding `CC/C(=C(\c1ccccc1)c1ccc(OCCN(C)C)cc1)c1ccccc1` [TAMOXIFEN], the figures for the half-inhibitory concentration (IC50) with Ishikawa [1] and in the data set with MDA-MB-231 were 16.8 µM and more than 50 µM, respectively.
For the compound `CN(C)C(=O)/C=C/CNCCOc1ccc(Oc2c(-c3ccc(F)cc3)sc3cc(O)ccc23)cc1`, the values for the IC50 with Ishikawa [1], in the data set on MDA-MB-231 and with MCF7 [5] were 11.9 µM, more than 50 µM and 13.8 µM, respectively.
In the case of `C[C@]12CC[C@@H]3c4ccc(O)cc4C[C@@H](CCCCCCCCC[S+]([O-])CCCC(F)(F)C(F)(F)F)[C@H]3[C@@H]1CC[C@@H]2O` (some centres not stated), the inhibition entry with MCF7 [6] was “inactive”.
Turning to `O=C(/C=C/CN1CC(Oc2ccc(Oc3c(-c4ccc(F)cc4)sc4cc(O)ccc34)cc2)C1)N1CCOCC1`, the IC50 was 9.84 µM with Ishikawa [1], more than 50 µM in the data set on MDA-MB-231 and 8.9 µM in the data set with MCF7 [5]. Besides, the Ratio IC50 in the data set on Ishikawa [7] is 1.26; with MCF7 [8], 2.
For `O=C(c1ccc(OCCN2CCCCC2)cc1)c1c(-c2ccc(O)cc2)sc2cc(O)ccc12` [RALOXIFENE], the IC50 in the data set on Ishikawa [1] was 12.4 µM; in the data set on MDA-MB-231, more than 50 µM; with MCF7 [5] it was 19.9 µM.
In the case of `C=CC(=O)N1CC(Oc2ccc(Oc3c(-c4ccc(F)cc4)sc4cc(O)ccc34)cc2)C1`, the IC50 in the data set with Ishikawa [1] is 12.3 µM; in the data set with MDA-MB-231, more than 50 µM; with MCF7 [5], 23.5 µM.
The half-life is the time in which the quantity being followed falls by half. A high value points to slow loss. `CC(Cc1cccc(C(F)(F)F)c1)NCCOC(=O)c1ccccc1` (configuration not stated) [BENFLUOREX] came in with a half-life in data set [9] of 28.3 min.
Turning to `O=C(/C=C/CN1CC(Oc2ccc(Oc3c(-c4ccc(F)cc4)sc4cc(O)ccc34)cc2)C1)N1CCC1`, the IC50 is 5.45 µM with Ishikawa [1], more than 50 µM in the data set with MDA-MB-231 and more than 25 µM in the data set with MCF7 [5].
Take `C=C(C)C(=O)NCCOc1ccc(Oc2c(-c3ccc(F)cc3)sc3cc(O)ccc23)cc1`: the values for the 50% inhibitory concentration (IC50) in the data set with Ishikawa [1], with MDA-MB-231 and in the data set with MCF7 [5] were more than 25 µM, more than 50 µM and more than 25 µM, respectively.
Regarding `O=C(/C=C/CNCCOc1ccc(Oc2c(-c3ccc(F)cc3)sc3cc(O)ccc23)cc1)N1CCOCC1`, the IC50 in the data set on Ishikawa [1] is 18.6 µM; in the data set with MDA-MB-231, more than 50 µM; with MCF7 [5], 8.24 µM.
Regarding `C/C=C/C(=O)N1CC(Oc2ccc(Oc3c(-c4ccc(F)cc4)sc4cc(O)ccc34)cc2)C1`, the results for the half-maximal inhibitory concentration (IC50) in the data set on Ishikawa [1], in the data set on MDA-MB-231 and in the data set on MCF7 [5] were 9.4 µM, more than 50 µM and 28 µM, respectively.
Consider `CNC(=O)/C=C/CNCCOc1ccc(Oc2c(-c3ccc(F)cc3)sc3cc(O)ccc23)cc1`, for which the figures for the IC50 in the data set with Ishikawa [1], in the data set with MDA-MB-231 and in the data set with MCF7 [5] were 15.5 µM, more than 50 µM and 16.1 µM, respectively.
Consider `C=CC(=O)NCCOc1ccc(Oc2c(-c3ccc(F)cc3)sc3cc(O)ccc23)cc1`, for which the IC50 with Ishikawa [1] is more than 25 µM; in the data set on MDA-MB-231, more than 50 µM; with MCF7 [5], 23 µM.
In the case of `CNC(=O)/C=C/CN1CC(Oc2ccc(Oc3c(-c4ccc(F)cc4)sc4cc(O)ccc34)cc2)C1`, the results for the IC50 in the data set with Ishikawa [1], in the data set on MDA-MB-231 and in the data set with MCF7 [5] were more than 25 µM, more than 50 µM and more than 25 µM, respectively.
Turning to `CN(C)C(=O)/C=C/CN1CC(Oc2ccc(Oc3c(-c4ccc(F)cc4)sc4cc(O)ccc34)cc2)C1`, the IC50 with Ishikawa [1] was 11.2 µM; in the data set with MDA-MB-231, more than 50 µM; in the data set on MCF7 [5] it was 22.3 µM.
Turning to `C/C=C/C(=O)NCCOc1ccc(Oc2c(-c3ccc(F)cc3)sc3cc(O)ccc23)cc1`, the IC50 is 12.4 µM with Ishikawa [1], more than 50 µM with MDA-MB-231 and 21.7 µM in the data set on MCF7 [5].
As for `O=C(/C=C/CN1CC(Oc2ccc(Oc3c(-c4ccc(F)cc4)sc4cc(O)ccc34)cc2)C1)N1CCCC1`, the results for the IC50 with Ishikawa [1], with MDA-MB-231 and in the data set on MCF7 [5] were 9.15 µM, more than 50 µM and 8.45 µM, respectively. Also, the Ratio IC50 in the data set with Ishikawa [7] was 1.35; with MCF7 [8], 2.
The term CLint scaled denotes a measure of how fast metabolising enzymes remove a compound, apart from limits set by blood flow. Take `O=C(c1ccc(F)cc1)C1CCN(CCn2c(=O)[nH]c3ccccc3c2=O)CC1` [KETANSERIN]: the CLint scaled in data set [10] was 132 mL/min/kg. Moreover, the half-life in data set [11] came to 18.8 min.

The values above are taken from ChEMBL document CHEMBL4837222, “Design and synthesis of novel benzothiophene analogs as selective estrogen receptor covalent antagonists against breast cancer” (Eur J Med Chem, 2021).
